The values that follow come from ChEMBL document CHEMBL4339197, “Discovery of Imidazo[1,2-a]pyrazines and Pyrazolo[1,5-c]pyrimidines as TARP γ-8 Selective AMPAR Negative Modulators” (ACS Med Chem Lett, 2019).

SMILES strings stand for the structures. pIC50: −log10 of the molar value. ≈ marks a conversion by molar mass, not a printed value. Calls of active or inactive are those of the source. The calls are words filed in the database; no cut-off is given here. Some results are limits rather than exact numbers.

Series [1] concerns the target GRIA1/CACNG8 (Homo sapiens). Nature of the series: Negative allosteric modulation of recombinant human GluA1 flop isoform/TARPgamma8 expressed in HEK293 cells assessed as inhibition of glutamate-induced calcium flux at 100 uM by calcium 5/6 dye based FLIPR assay. The following applies: for IC50: read-out: pIC50 (converted). Background: A change in cytosolic calcium serves as a functional read-out for many receptors and channels.

Series [2] is described as follows: Apparent permeability across apical to basolateral side in MDCK-MDR1 cells at 5 uM measured after 60 mins by LC-MS/MS analysis. It counts as ADME, cell-based, Canis lupus familiaris. The following applies: dog.
Series [3] in a line: Extraction ratio in rat liver microsomes at 1 uM measured after 60 mins by LC-MS/MS analysis. It counts as ADME, Microsome. The following applies: read-out: ERH. A digest of the protocol:
(§1)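 Metabolic stability in human and rat liver microsomes at 1 µM compound; reported as extraction ratio.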

Series [4] is described as follows: Extraction ratio in human liver microsomes at 1 uM measured after 60 mins by LC-MS/MS analysis. It is filed as ADME, Microsome. The following applies: read-out: ERH. The procedure, abridged:
as §1
In general terms: Liver microsomes are a subcellular fraction often used to study metabolism.

Series [5] in a line: Efflux ratio of apparent permeability across basolateral to apical side over apical to basolateral side in MDCK-MDR1 cells at 5 uM measured after 60 mins by LC-MS/MS analysis. It counts as ADME, cell-based, Canis lupus familiaris. The following applies: dog. A digest of the protocol:
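Bidirectional permeability; efflux reported as the ratio of B-to-A over A-to-B apparent permeability.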

Series [6] relates to Mus musculus. Nature of the series: Anticonvulsant activity in po dosed albino CF1 mouse model of 60-Hz corneal stimulation induced kindling model assessed as decrease of seizure score treated for 1 hr prior to 60-Hz corneal stimulation and measured after 1 hr.
For series [7], the system named is Mus musculus. Kind of series: Anticonvulsant activity in albino CF1 mouse model of 60-Hz corneal stimulation induced kindling model assessed as decrease in seizure score at 5 mg/kg/day measured 1 hr post last dose. It counts as functional, organism-based. A digest of the protocol: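 Mouse corneal kindling model; once-daily oral dosing at 5 mg/kg/day for 5 days, seizure challenge 1 h after dosing. Rotarod test given immediately before challenge. Read-out is the fraction of animals protected (Racine score 3 or lower). N = 12-14 animals per cohort.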

Series [8] deals with Mus musculus. Nature of the series: Ex vivo receptor occupancy at TARPgamma8 in mouse assessed as reduction in [3H]JNJ-56022486 receptor labeling at 10 mg/kg, po measured after 1 hr by autoradiography. It counts as functional. The procedure, abridged:
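Mice given a single 10 mg/kg p.o. dose and sampled over time (n = 3 per time point, ±SEM). GluA/γ-8 receptor occupancy in hippocampus measured by ex vivo autoradiography with [3H]JNJ-56022486 radiotracer. Plasma and brain exposures also measured.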

Series [9] has as its system Mus musculus. Kind of series: Ex vivo receptor occupancy at TARPgamma8 in po dosed mouse assessed as reduction in [3H]JNJ-56022486 receptor labeling by autoradiography. It counts as functional. The procedure, abridged:
(§2)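 Occupancy measured by ex vivo autoradiography with [3H]JNJ-56022486. ED50 from a Hill fit of occupancy versus dose. Brain and plasma EC50 from fitting occupancy against exposure.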

The test system of series [10] is Mus musculus. Kind of series: Ex vivo receptor occupancy at TARPgamma8 in po dosed mouse assessed as plasma concentration causing 50% reduction in [3H]JNJ-56022486 receptor labeling by autoradiography. It counts as functional, organism-based. The procedure, abridged:
as §2

In the next series the target is Cytochrome P450 2C9 (Homo sapiens, UniProt P11712). Kind of series: Inhibition of CYP2C9 in human liver microsomes using diclofenac as substrate measured after 15 mins in presence of NADPH by LC-MS/MS analysis. It is filed as ADME.
Chain of Cytochrome P450 2C9 (P11712 whole entry, canonical isoform): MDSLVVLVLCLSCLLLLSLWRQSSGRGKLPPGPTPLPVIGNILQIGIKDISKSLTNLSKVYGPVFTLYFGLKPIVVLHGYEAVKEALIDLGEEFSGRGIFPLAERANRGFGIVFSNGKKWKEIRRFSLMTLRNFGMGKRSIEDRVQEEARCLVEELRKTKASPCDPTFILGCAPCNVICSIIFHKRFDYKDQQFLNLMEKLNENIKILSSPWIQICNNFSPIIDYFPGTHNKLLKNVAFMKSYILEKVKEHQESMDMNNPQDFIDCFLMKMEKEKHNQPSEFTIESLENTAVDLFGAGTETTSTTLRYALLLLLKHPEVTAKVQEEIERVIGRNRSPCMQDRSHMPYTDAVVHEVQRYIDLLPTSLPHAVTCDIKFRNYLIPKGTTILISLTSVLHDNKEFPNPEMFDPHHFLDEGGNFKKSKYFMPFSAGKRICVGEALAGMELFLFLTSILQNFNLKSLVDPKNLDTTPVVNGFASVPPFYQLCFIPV
For series [11], the target named is T1, GRIA1/CACNG2 (Homo sapiens, UniProt P42261+Q9Y698). Nature of the series: Negative allosteric modulation of recombinant human GluA1 flop isoform/TARPgamma2 expressed in HEK293 cells assessed as inhibition of glutamate-induced calcium flux by calcium 5/6 dye based FLIPR assay. It counts as cell-based. A digest of the protocol: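 FLIPR Ca2+ flux assay in HEK-293 cells transiently expressing human GluA1o co-transfected with γ-2; glutamate-induced response; reported as pIC50.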
T1 sequence (P42261 whole entry, canonical isoform): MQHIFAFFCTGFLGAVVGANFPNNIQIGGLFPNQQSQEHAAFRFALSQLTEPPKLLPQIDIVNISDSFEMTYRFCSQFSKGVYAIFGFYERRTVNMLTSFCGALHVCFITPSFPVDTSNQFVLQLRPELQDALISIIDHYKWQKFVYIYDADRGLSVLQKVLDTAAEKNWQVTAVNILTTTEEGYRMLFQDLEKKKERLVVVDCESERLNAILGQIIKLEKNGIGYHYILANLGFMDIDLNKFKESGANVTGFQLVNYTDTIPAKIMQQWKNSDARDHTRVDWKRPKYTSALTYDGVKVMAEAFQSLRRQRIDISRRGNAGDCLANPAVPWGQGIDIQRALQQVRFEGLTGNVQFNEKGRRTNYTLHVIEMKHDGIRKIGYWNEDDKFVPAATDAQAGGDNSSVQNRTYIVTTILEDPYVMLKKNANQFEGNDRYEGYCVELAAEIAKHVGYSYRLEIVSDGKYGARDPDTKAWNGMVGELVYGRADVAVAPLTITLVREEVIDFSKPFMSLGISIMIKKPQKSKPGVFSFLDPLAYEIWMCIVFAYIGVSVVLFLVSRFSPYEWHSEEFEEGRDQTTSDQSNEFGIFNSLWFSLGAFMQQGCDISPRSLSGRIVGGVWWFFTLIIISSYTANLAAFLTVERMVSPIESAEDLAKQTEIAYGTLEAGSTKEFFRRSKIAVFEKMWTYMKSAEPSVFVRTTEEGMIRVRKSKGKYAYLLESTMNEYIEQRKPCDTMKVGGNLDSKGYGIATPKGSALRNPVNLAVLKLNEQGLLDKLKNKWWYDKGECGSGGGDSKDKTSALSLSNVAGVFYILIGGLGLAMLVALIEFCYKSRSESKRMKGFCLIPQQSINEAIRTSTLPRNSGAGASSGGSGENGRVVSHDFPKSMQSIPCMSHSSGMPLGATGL
T1 sequence (Q9Y698 whole entry, canonical isoform): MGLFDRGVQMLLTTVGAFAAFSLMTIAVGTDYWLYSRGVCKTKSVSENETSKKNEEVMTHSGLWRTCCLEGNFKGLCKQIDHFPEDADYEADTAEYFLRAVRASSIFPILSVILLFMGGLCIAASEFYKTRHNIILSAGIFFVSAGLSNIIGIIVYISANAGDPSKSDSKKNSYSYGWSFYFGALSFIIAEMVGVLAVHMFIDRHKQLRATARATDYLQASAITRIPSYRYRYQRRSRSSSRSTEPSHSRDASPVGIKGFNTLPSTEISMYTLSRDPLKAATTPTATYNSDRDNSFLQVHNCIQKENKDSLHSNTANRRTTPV

In the next series the target is GRIA1/CACNG8 (Homo sapiens, UniProt P42261+Q8WXS5). Kind of series: Negative allosteric modulation of recombinant human GluA1 flop isoform/TARPgamma8 expressed in HEK293 cells assessed as inhibition of glutamate-induced calcium flux by calcium 5/6 dye based FLIPR assay. It is filed as cell-based. The procedure, abridged: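 FLIPR assay of glutamate-induced Ca2+ flux in HEK-293 cells expressing a human GluA1o-γ-8 fusion construct. At least three assays each run in triplicate; mean pIC50 with standard deviation.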
Chain of GRIA1/CACNG8 (P42261 whole entry, the tested form may be a part, canonical isoform): as the sequence (P42261 whole entry, canonical isoform) above
Chain of GRIA1/CACNG8 (Q8WXS5 whole entry, the tested form may be a part, canonical isoform): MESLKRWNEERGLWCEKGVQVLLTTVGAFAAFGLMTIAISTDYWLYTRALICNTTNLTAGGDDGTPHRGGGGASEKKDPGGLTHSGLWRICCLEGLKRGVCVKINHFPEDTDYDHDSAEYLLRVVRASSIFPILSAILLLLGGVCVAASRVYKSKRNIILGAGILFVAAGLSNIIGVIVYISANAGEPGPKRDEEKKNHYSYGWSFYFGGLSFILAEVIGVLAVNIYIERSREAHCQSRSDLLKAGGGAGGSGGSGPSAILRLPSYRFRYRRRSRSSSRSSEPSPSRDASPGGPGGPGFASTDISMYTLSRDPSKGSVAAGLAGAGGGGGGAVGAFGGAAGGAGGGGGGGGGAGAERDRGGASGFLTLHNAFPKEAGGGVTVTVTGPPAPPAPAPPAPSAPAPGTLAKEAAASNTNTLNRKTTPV

In series [12] the target is T1, GRIA1/CACNG2. Kind of series: Negative allosteric modulation of recombinant human GluA1 flop isoform/TARPgamma2 expressed in HEK293 cells assessed as inhibition of glutamate-induced calcium flux at 100 uM by calcium 5/6 dye based FLIPR assay. It is filed as cell-based. The following applies: hek293, 100 µM. The procedure, abridged:
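Counterscreen of FLIPR Ca2+ flux in HEK-293 cells co-transfected with human GluA1o and γ-2, tested up to 100 µM.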

Series [13] concerns the target T2, Voltage-dependent calcium channel gamma-8 subunit (Rattus norvegicus) (UniProt Q8VHW5).
T2 sequence (whole entry): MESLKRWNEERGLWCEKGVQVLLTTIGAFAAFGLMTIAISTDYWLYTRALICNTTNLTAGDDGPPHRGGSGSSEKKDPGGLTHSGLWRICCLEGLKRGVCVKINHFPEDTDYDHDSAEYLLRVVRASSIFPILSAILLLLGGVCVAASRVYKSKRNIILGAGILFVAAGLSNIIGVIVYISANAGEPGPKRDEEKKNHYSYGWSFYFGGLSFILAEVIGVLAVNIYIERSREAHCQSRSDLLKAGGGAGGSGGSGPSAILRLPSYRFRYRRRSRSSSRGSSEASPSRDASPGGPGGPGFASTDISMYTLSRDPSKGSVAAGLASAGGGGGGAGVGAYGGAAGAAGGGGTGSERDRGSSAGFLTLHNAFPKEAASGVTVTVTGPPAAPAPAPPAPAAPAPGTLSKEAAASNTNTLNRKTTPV
Kind of series: Negative allosteric modulation of TARPgamma8 in rat hippocampal neurons assessed as inhibition of glutamate-induced current at 10 uM at -60 mV holding potential measured at 5 secs interval for 50 to 60 secs by patch-clamp electrophysiology method relative to control. For orientation: In patch-clamp work, channel activity is measured electrically.

For series [14], the target named is T3, Voltage-dependent calcium channel gamma-2 subunit (Rattus norvegicus, UniProt Q71RJ2).
T3 sequence (Q71RJ2 whole entry): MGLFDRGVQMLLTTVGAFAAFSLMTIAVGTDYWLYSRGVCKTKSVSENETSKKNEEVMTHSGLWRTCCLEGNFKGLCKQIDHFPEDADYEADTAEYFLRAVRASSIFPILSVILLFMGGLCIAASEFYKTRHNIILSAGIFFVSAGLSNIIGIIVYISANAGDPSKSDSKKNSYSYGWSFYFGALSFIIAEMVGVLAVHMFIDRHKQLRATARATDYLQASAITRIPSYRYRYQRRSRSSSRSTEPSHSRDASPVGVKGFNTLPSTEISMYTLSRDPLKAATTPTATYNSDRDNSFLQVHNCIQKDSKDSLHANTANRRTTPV
Nature of the series: Negative allosteric modulation of TARPgamma2 in rat cerebellar purkinje neurons assessed as inhibition of glutamate-induced current at 10 uM at -60 mV holding potential measured at 5 secs interval for 50 to 60 secs by patch-clamp electrophysiology method.

In series [15] the target is T2, Voltage-dependent calcium channel gamma-8 subunit (Rattus norvegicus). Kind of series: Negative allosteric modulation of TARPgamma8 in rat hippocampal neurons assessed as inhibition of glutamate-induced current at 10 uM at -60 mV holding potential by patch-clamp electrophysiology method.

For the molecule `Oc1ccc(-c2c(-c3ccc(Cl)cc3)nc3c(N4CCOCC4)nccn23)cc1`, the IC50 in series [1] was 10 nM.
On to `O=C1Cc2cc(-c3c(-c4ccc(F)cc4)nn4c(N5CCC(F)CC5)nccc34)ccc2N1`, for which, in series [1], the IC50 was 5.01 nM. In series [2], the apical-to-basolateral permeability (Papp A→B) (usually how fast a substance crosses the layer from the apical side) at 1 h, 5 µM is 1.2 ×10⁻⁶ cm/s. Further, the hepatic extraction ratio at 1 h, 1 µM in [3] and in [4] was 0.6 throughout.
On to `CC(=O)N1CCN(c2nccc3c(-c4ccc5c(c4)CC(=O)N5)c(-c4ccc(F)cc4)nn23)CC1`, for which the IC50 in series [1] was 0.251 nM. Also, the apical-to-basolateral permeability (Papp A→B) at 1 h, 5 µM in series [2] was found to be 2.1 ×10⁻⁶ cm/s. Also, the results for the hepatic extraction ratio at 1 h, 1 µM in series [3] and in series [4] were 0.5 and 0.6, respectively. For the same molecule, the efflux ratio (as a rule, a quotient of directional permeabilities that is used to spot active efflux) at 1 h, 5 µM in series [5] turned out to be 34.
Take `Oc1ccc(-c2c(-c3ccc(F)cc3)nc3c(N4CCOCC4)nccn23)cc1`: the IC50 in [1] is 12.6 nM.
In the case of `O=C1CN(c2nccc3c(-c4ccc5c(c4)CC(=O)N5)c(-c4ccc(F)cc4)nn23)CCN1`, the IC50 in series [1] was 5.01 nM.
As for `O=C1CN(c2nccn3c(-c4ccc5c(c4)CC(=O)N5)c(-c4ccc(F)cc4)nc23)CCN1`, the IC50 in [1] is 0.501 nM.
Turning to `O=C1Cc2cc(-c3c(-c4ccc(F)cc4)nn4c(N5CCC(O)CC5)nccc34)ccc2N1`, the values for the ED50 in the series on Mus musculus [6] and with Mus musculus [9] were 1.3 mg/kg and 2.9 mg/kg, respectively. Further, the outcome with Mus musculus [7] was Active. The Occ in the series on Mus musculus [8] was more than 90%. In addition, in the series with Mus musculus [10], the concentration for a half-maximal effect (EC50) (as a rule, the concentration that produces a half-maximal response) is 0.362 µg/mL (≈ 0.816 µM).
As to `CC(=O)Nc1ccc(-c2c(-c3ccc(F)cc3)nc3c(N4CCOCC4)nccn23)cc1`, the IC50 in [1] is more than 10000 nM.
The same measure, in the same setting: the result for `COc1ccc(-c2c(-c3ccc(F)cc3)nc3c(N4CCOCC4)nccn23)cc1` reads 501 nM.
For the molecule `O=C1Cc2cc(-c3c(-c4ccc(F)cc4)nc4c(N5CCC(F)CC5)nccn34)ccc2N1`, the negative-log IC50 (pIC50) (in general, the IC50 on a negative log10 scale, so that one unit is a factor of ten) in series [1] (read-out: IC50) is 10.00.
Turning to `Fc1ccc(-c2nc3c(N4CCOCC4)nccn3c2-c2ccc3[nH]ncc3c2)cc1`, the IC50 in series [1] is 0.631 nM. Besides, the pIC50 on Cytochrome P450 2C9 is 6.30.
`Nc1ccc(-c2c(-c3ccc(F)cc3)nc3c(N4CCOCC4)nccn23)cc1`: the IC50 in series [1] is 63.1 nM.
With `Oc1ccc(-n2c(-c3ccc(F)cc3)nc3ccccc32)cc1`, the pIC50 on GRIA1/CACNG2 [11] is 5.90; on GRIA1/CACNG8, 6.70.
As to `O=C1Cc2cc(-c3c(-c4ccc(F)cc4)nc4c(N5CCC(O)CC5)nccn34)ccc2N1`, the IC50 in series [1] was 0.398 nM.
As for `CC(=O)N1CCN(c2nccn3c(-c4ccc5c(c4)CC(=O)N5)c(-c4ccc(F)cc4)nc23)CC1`, in series [1], the IC50 was 0.398 nM.
For `COCCn1cc(-c2c(-c3ccc(Cl)cc3)nc3c(N4CCOCC4)nccn23)cn1`, the “inhibition (INH)” value (at GRIA1/CACNG2 [12]; in series [14]) was “Not Active” in each case. The values for the negative-log IC50 (pIC50) at GRIA1/CACNG2 [11] and on GRIA1/CACNG8 were less than 5.00 and 6.90, respectively. The inhibition – broadly, the share of the control response that was lost under treatment – is 50% in series [13] and “Dose-dependent effect” in series [15].
Consider `O=C1Cc2cc(-c3c(-c4ccc(F)cc4)nn4c(N5CCOCC5)nccc34)ccc2N1`, for which the IC50 in series [1] was 0.501 nM.
